In ChEMBL document CHEMBL1154130, “Synthesis and biological activities of thio-avarol derivatives” (J Nat Prod, 2008):
Values after ≈ are worked out from the molar mass of the structure shown. Active and inactive are the calls of the source. The calls are words filed in the database; no cut-off is given here.

What was measured:
Bacillus spizizenii = assay: Antimicrobial activity against Bacillus subtilis subsp. spizizenii DMS 347 after 48 hrs by serial dilution method; assay type: functional
Method in brief: (§1)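 Bacteria grown as liquid cultures in nutrient broth at 37 °C. […] Growth was scored after 48 h of incubation.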

Micrococcus luteus = assay: Antimicrobial activity against Micrococcus luteus DMS 348 after 48 hrs by serial dilution method; assay type: functional; method in brief: as §1
[1] = test system: Radical scavenging activity; assay: Antioxidant activity assessed as DPPH radical scavenging activity; assay type: functional
Method in brief: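 Compounds were tested in MeOH at 5, 10, 20, 50 and 100 µM with DPPH at 0.1 mM final. Absorbance at 517 nm was read after 30 min. Percent radical inhibition was plotted to give the IC50, the concentration scavenging 50% of DPPH. Trolox was the positive control.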

Saccharomyces cerevisiae = assay: Antimicrobial activity against Saccharomyces cerevisiae DMS 70449 after 48 hrs by serial dilution method; assay type: functional
Escherichia coli = assay: Antimicrobial activity against Escherichia coli DSM 498 after 48 hrs by serial dilution method; assay type: functional, organism-based; method in brief: as §1
Artemia salina = assay: Toxicity against Artemia salina after 24 hrs; assay type: organism-based; details: in vivo
Method in brief: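 Freshly hatched Artemia salina larvae (10 per test) in 5 mL artificial seawater; compounds dissolved in DMSO, tested at final 100, 10 and 1 ppm, in triplicate. Surviving shrimps counted after 24 h; LD50 with 95% confidence intervals by Finney probit analysis, reported in ppm.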

[2] = biological target: Acetylcholinesterase (Homo sapiens) (UniProt P22303)
Chain of Acetylcholinesterase (Homo sapiens) (P22303 whole entry): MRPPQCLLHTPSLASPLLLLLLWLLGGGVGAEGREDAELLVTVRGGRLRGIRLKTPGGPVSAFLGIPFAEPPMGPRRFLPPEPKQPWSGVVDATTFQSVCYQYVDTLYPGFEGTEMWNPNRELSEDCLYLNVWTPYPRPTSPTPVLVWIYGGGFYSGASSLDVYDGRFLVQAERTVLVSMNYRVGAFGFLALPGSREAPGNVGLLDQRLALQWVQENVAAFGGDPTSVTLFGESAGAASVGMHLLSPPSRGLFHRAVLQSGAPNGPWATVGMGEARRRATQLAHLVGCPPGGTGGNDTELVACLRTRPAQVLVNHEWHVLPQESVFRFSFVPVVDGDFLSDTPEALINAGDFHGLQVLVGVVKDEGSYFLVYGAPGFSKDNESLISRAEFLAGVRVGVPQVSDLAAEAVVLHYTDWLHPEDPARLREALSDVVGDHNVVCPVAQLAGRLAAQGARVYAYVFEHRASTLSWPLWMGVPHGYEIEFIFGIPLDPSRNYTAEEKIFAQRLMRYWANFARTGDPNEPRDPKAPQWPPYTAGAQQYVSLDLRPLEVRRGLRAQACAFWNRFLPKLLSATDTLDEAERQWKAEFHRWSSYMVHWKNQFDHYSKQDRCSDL

| Compound | MIC (Bacillus spizizenii) | MIC (Micrococcus luteus) | IC50 ([1]; read-out: IC50) | MIC (Saccharomyces cerevisiae) | Activity (Escherichia coli) | LC50 (Artemia salina) | MIC [2] | MIC (Micrococcus luteus; DMS 348, 48 h) | MIC (Saccharomyces cerevisiae; DMS 70449, 48 h) | MIC (Bacillus spizizenii; DMS 347, 48 h) | IC50 [1] |
| --- | --- | --- | --- | --- | --- | --- | --- | --- | --- | --- | --- |
| GENTAMICIN | 1 µg/mL | 10 µg/mL |  |  |  |  |  |  |  |  |  |
| CC1=CCC[C@H]2[C@](C)(Cc3cc(O)cc(Sc4ccccc4CO)c3O)[C@@H](C)CC[C@]12C | inactive | inactive | 25.3 µM | inactive | inactive | > 50 ppm | 10 µg |  |  |  |  |
| CC1=CCC[C@H]2[C@](C)(Cc3cc(O)cc(Sc4nc5ccccc5s4)c3O)[C@@H](C)CC[C@]12C | inactive |  | 29.5 µM |  | inactive | Not Active | 10 µg | 0.01 µg/mL (≈ 0.0208 µM) | 100 µg/mL (≈ 208 µM) |  |  |
| CC1=CCC[C@H]2[C@](C)(CC3=CC(O)C(S[C@H]4CC[C@@]5(C)C(=CC[C@H]6[C@@H]7CC[C@H]([C@H](C)CCCC(C)C)[C@@]7(C)CC[C@@H]65)C4)=CC3O)[C@@H](C)CC[C@]12C (stereo partly specified) |  |  | 71.4 µM |  |  | Not Active |  |  |  |  |  |
| Cc1c(C)c2c(c(C)c1O)CCC(C)(C(=O)O)O2 (stereo unspecified) [TROLOX] |  |  | 25.8 µM |  |  |  |  |  |  |  |  |
| CC1=CCC[C@H]2[C@](C)(Cc3cc(O)ccc3O)[C@@H](C)CC[C@]12C [AVAROL] |  |  | 18 µM | inactive | inactive | 0.18 ppm | 10 µg | 10 µg/mL (≈ 31.8 µM) |  | 25 µg/mL (≈ 79.5 µM) |  |
| CC1=CCC[C@H]2[C@](C)(Cc3cc(O)cc(SC(C)C(=O)O)c3O)[C@@H](C)CC[C@]12C (stereo partly specified) |  | inactive | 34.6 µM | inactive | inactive | 27.25 ppm | 1 µg |  |  | 10 µg/mL (≈ 23.9 µM) |  |
| CC1=CCC[C@H]2[C@](C)(CC3=CC(O)C(S[C@H]4CC[C@@]5(C)C(=CC[C@H]6[C@@H]7CC[C@H]([C@H](C)CCCC(C)C)[C@@]7(C)CC[C@@H]65)C4)=C(S[C@H]4CC[C@@]5(C)C(=CC[C@H]6[C@@H]7CC[C@H]([C@H](C)CCCC(C)C)[C@@]7(C)CC[C@@H]65)C4)C3O)[C@@H](C)CC[C@]12C (stereo partly specified) | inactive | inactive | 41.5 µM | inactive | inactive | Not Active | > 10 µg |  |  |  |  |
| CC1=CCC[C@H]2[C@](C)(CC3=CC(=O)C=CC3=O)[C@@H](C)CC[C@]12C [AVARONE] |  |  | 32.1 µM | inactive | inactive | 0.14 ppm | 1 µg | 1 µg/mL (≈ 3.2 µM) |  | 10 µg/mL (≈ 32 µM) |  |
| NYSTATIN |  |  |  | 100 µg/mL |  |  |  |  |  |  |  |
| CC1=CCC[C@H]2[C@](C)(Cc3cc(O)c(Sc4nc5ccccc5s4)cc3O)[C@@H](C)CC[C@]12C | inactive | inactive | 31.2 µM | inactive | inactive | Not Active | > 10 µg |  |  |  |  |
| CC1=CCC[C@H]2[C@](C)(Cc3cc(O)c(SC(C)C(=O)O)cc3O)[C@@H](C)CC[C@]12C (stereo partly specified) |  | inactive | 35.3 µM | inactive | inactive | > 50 ppm | 1 µg |  |  | 10 µg/mL (≈ 23.9 µM) |  |
| CC1=CCC[C@H]2[C@](C)(CC3=CC(=O)C(S[C@H]4CC[C@@]5(C)C(=CC[C@H]6[C@@H]7CC[C@H]([C@H](C)CCCC(C)C)[C@@]7(C)CC[C@@H]65)C4)=CC3=O)[C@@H](C)CC[C@]12C | inactive | inactive |  | inactive | inactive | Not Active | > 10 µg |  |  |  | Not Active |
| CC1=CCC[C@H]2[C@](C)(Cc3cc(O)cc(Sc4cccc(C(=O)O)c4)c3O)[C@@H](C)CC[C@]12C |  |  | 31.8 µM | inactive | inactive | 14.73 ppm | 1 µg | 10 µg/mL (≈ 21.4 µM) |  | 10 µg/mL (≈ 21.4 µM) |  |
